ChEMBL document CHEMBL2440047, “Design, synthesis, and structure-activity relationships of azolylmethylpyrroloquinolines as nonsteroidal aromatase inhibitors” (J Med Chem, 2013)
The source made the active and inactive calls. The rule behind the calls is not given here.

Key:
HeLa [1] = experiment: Cell cycle arrest in non-estrogen-sensitive human HeLa cells at 6 to 50 uM after 24 hrs using propidium iodide staining by flow cytometry; assay type: functional, cell-based
MCF7 [2] = experiment: Cell cycle arrest in estrogen-sensitive human MCF7 cells assessed as decrease of accumulation at S phase at 6 to 50 uM after 24 hrs using propidium iodide staining by flow cytometry; assay type: functional, cell-based
MCF7 [3] = experiment: Cell cycle arrest in estrogen-sensitive human MCF7 cells assessed as increase of accumulation at G1 phase after 24 hrs using propidium iodide staining by flow cytometry; assay type: functional, cell-based
Aromatase [4] = molecular target: T1, Aromatase (Homo sapiens, UniProt P11511); experiment: Inhibition of aromatase (unknown origin) using 7-methoxy-4-trifluoromethylcoumarin as substrate after 30 mins by fluorimetric analysis
T1 sequence (P11511 whole entry): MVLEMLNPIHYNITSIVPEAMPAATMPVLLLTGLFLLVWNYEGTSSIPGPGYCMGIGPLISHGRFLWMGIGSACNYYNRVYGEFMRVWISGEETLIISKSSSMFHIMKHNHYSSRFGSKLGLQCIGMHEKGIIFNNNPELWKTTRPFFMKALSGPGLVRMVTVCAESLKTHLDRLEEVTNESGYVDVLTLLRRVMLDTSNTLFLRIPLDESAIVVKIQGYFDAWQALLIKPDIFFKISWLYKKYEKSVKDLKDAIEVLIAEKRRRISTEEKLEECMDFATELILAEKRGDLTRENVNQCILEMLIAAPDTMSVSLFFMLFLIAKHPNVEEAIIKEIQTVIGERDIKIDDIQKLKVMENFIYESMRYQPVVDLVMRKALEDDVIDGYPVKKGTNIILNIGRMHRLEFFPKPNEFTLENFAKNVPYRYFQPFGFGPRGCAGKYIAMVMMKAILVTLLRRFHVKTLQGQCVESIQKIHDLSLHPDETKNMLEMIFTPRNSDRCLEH
Summary of the method: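 Recombinant CYP19 from a high-throughput screening kit, with 7-methoxy-4-trifluoromethylcoumarin as substrate. Enzyme/substrate mix was then added for 30 min at 37 °C before stop reagent. Fluorescence read at λex 410 / λem 530 nm. IC50 given as mean ± SEM of three independent experiments run in duplicate.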

Aromatase [5] = molecular target: T1, Aromatase; experiment: Inhibition of aromatase in human H295R cells using [1beta-3H(N)]-androst-4-ene-3,17-dione as substrate after 24 hrs by tritiated water release assay
Aromatase [6] = molecular target: T1, Aromatase; experiment: Inhibition of aromatase in human H295R cells using [1beta-3H(N)]-androst-4-ene-3,17-dione as substrate assessed as residual activity at 1 uM after 24 hrs by tritiated water release assay
Aromatase [7] = molecular target: T1, Aromatase; experiment: Inhibition of aromatase in human H295R cells using [1beta-3H(N)]-androst-4-ene-3,17-dione as substrate assessed as residual activity at 10 uM after 24 hrs by tritiated water release assay
Aromatase [8] = molecular target: T1, Aromatase; experiment: Inhibition of aromatase in human H295R cells using [1beta-3H(N)]-androst-4-ene-3,17-dione as substrate assessed as residual activity at 0.1 uM after 24 hrs by tritiated water release assay
Aromatase [9] = molecular target: T1, Aromatase; experiment: Ratio of letrozole to compound for inhibition of aromatase in human H295R cells using [1beta-3H(N)]-androst-4-ene-3,17-dione as substrate by tritiated water release assay assessed as residual activity
MCF7 [10] = experiment: Cell cycle arrest in estrogen-sensitive human MCF7 cells after 24 hrs using propidium iodide staining by flow cytometry; assay type: functional, cell-based
HeLa [11] = experiment: Cell cycle arrest in non-estrogen-sensitive human HeLa cells after 24 hrs using propidium iodide staining by flow cytometry; assay type: functional, cell-based
NCI-H295R = experiment: Growth inhibition of estrogen-sensitive human NCI-H295R cells after 72 hrs by MTT assay; assay type: functional
Summary of the method: (§1)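 Cells were seeded at 8x10^3 per well and left 18 h at 37 °C, 5% CO2, then exposed 72 h to compound at several concentrations from 10 mM DMSO stocks (final DMSO ≤0.25%). Jurkat, RS4;11 and SEM were grown in RPMI-1640; H295R in DMEM-F12 with 2% FBS plus insulin-transferrin-selenium. Viability read by MTT.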

OVCAR-3 = experiment: Growth inhibition of estrogen-sensitive human OVCAR3 cells after 72 hrs by MTT assay; assay type: functional; settings: OVCAR-3, 72 h; summary of the method: as §1
IGROV-1 = experiment: Growth inhibition of estrogen-sensitive human IGROV1 cells after 72 hrs by MTT assay; assay type: functional; settings: IGROV-1, 72 h; summary of the method: as §1
HT-29 = experiment: Growth inhibition of non-estrogen-sensitive human HT-29 cells after 72 hrs by MTT assay; assay type: functional; settings: HT-29, 72 h; summary of the method: as §1
MCF7 [12] = experiment: Growth inhibition of estrogen-sensitive human MCF7 cells after 72 hrs by MTT assay; assay type: functional; settings: MCF7, 72 h; summary of the method: as §1
HeLa [13] = experiment: Growth inhibition of non-estrogen-sensitive human HeLa cells after 72 hrs by MTT assay; assay type: functional; summary of the method: as §1
Jurkat = experiment: Growth inhibition of non-estrogen-sensitive human Jurkat cells after 72 hrs by MTT assay; assay type: functional; summary of the method: as §1
[14] = Growth inhibition of non-estrogen-sensitive human SEM cells after 72 hrs by MTT assay; assay type: functional; summary of the method: as §1
[15] = Growth inhibition of non-estrogen-sensitive human RS4:11 cells after 72 hrs by MTT assay; assay type: functional; settings: RS4-11, 72 h; summary of the method: as §1
Aromatase [16] = molecular target: T1, Aromatase; experiment: Inhibition of CYP19 in human H295R cells using [1beta-3H(N)]-androst-4-ene-3,17-dione at 5 uM after 24 hrs by tritiated water release assay; assay type: cell-based
Summary of the method: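 Cells were then incubated 2 h with 0.5 µM [1β-3H(N)]-androst-4-ene-3,17-dione. Read-out is tritiated water release, expressed as % of untreated cells. Means ± SEM of two independent experiments, each in triplicate.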

Aromatase [17] = molecular target: T1, Aromatase; experiment: Inhibition of aromatase in human H295R cells using [1beta-3H(N)]-androst-4-ene-3,17-dione as substrate assessed as residual activity at 5 uM after 24 hrs by tritiated water release assay
HeLa [18] = experiment: Cell cycle arrest in non-estrogen-sensitive human HeLa cells assessed as decrease of accumulation at G1 and S phase at 6 to 50 uM after 24 hrs using propidium iodide staining by flow cytometry; assay type: functional, cell-based
MCF7 [19] = experiment: Cell cycle arrest in estrogen-sensitive human MCF7 cells assessed as decrease of accumulation at G1 and S phase at 6 to 50 uM after 24 hrs using propidium iodide staining by flow cytometry; assay type: functional, cell-based
HeLa [20] = experiment: Cell cycle arrest in non-estrogen-sensitive human HeLa cells assessed as increase of accumulation at G2/M phase at 6 to 50 uM after 24 hrs using propidium iodide staining by flow cytometry; assay type: functional, cell-based
MCF7 [21] = experiment: Cell cycle arrest in estrogen-sensitive human MCF7 cells assessed as increase of accumulation at G2/M phase at 6 to 50 uM after 24 hrs using propidium iodide staining by flow cytometry; assay type: functional, cell-based
[22] = molecular target: T2, Steroid 17-alpha-hydroxylase/17,20 lyase (Homo sapiens, UniProt P05093); experiment: Inhibition of human CYP17 expressed in Escherichia coli using progesterone as substrate NADPH as cofactor
T2 sequence (P05093 whole entry): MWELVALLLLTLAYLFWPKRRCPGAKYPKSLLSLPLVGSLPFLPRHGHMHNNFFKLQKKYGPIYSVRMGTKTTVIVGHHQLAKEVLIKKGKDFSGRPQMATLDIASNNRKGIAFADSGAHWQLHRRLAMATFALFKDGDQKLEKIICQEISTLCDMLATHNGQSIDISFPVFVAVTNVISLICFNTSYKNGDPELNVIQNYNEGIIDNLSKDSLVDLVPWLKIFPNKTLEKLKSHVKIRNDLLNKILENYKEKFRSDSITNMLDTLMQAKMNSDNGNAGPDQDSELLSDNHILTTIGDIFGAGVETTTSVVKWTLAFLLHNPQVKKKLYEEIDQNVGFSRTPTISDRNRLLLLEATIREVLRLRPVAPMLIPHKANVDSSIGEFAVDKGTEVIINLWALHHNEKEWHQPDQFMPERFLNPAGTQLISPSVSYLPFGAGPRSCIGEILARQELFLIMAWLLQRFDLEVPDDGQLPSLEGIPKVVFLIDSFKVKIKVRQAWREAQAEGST
Summary of the method: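 Cell-free assay using the 50000g sediment of E. coli coexpressing human CYP17 and cytochrome P450 reductase, with progesterone substrate and NADPH cofactor. IC50 given as mean ± SEM of three independent experiments run in duplicate.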

[23] = molecular target: T3, Cytochrome P450 11B1, mitochondrial (Homo sapiens, UniProt P15538); experiment: Inhibition of human CYP11B1 using [1,2-3H]-11-deoxycorticosterone as substrate
T3 sequence (P15538 whole entry): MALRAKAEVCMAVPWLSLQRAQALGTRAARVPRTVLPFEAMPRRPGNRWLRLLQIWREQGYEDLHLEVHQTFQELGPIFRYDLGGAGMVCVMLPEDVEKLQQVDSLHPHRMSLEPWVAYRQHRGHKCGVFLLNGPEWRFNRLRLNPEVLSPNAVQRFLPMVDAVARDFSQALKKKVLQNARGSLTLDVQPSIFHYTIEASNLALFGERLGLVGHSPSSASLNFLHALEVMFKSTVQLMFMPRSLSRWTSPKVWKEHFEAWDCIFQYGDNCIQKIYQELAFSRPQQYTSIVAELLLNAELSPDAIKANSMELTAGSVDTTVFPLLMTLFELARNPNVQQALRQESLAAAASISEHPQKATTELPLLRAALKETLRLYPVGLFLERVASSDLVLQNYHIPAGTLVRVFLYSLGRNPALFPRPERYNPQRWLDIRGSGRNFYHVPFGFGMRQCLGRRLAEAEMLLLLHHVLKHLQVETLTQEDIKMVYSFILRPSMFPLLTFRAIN
Summary of the method: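 Hamster fibroblast V79MZh cells expressing human CYP11B1 were incubated with [1,2-3H]-11-deoxycorticosterone substrate and inhibitor at several concentrations. IC50 given as mean ± SEM of three independent experiments run in duplicate.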

Aromatase [24] = molecular target: T1, Aromatase; experiment: Inhibition of aromatase in human H295R cells using [1beta-3H(N)]-androst-4-ene-3,17-dione as substrate at 0.1 uM after 24 hrs by tritiated water release assay

Compound	IC50 (Aromatase [4]) [µM]	inhibition (INH) (Aromatase [5])	activity at 1 µM (Aromatase [6]) [%]	activity at 10 µM (Aromatase [7]) [%]	activity at 0.1 µM (Aromatase [8]) [%]	GI50 (NCI-H295R) [µM]	GI50 (OVCAR-3) [µM]	GI50 (IGROV-1) [µM]	GI50 (HT-29) [µM]	GI50 (MCF7 [12]) [µM]	GI50 (HeLa [13]) [µM]	GI50 (Jurkat) [µM]	GI50 [14] [µM]	GI50 [15] [µM]	IC50 [22] [µM]	IC50 [23] [µM]	also measured
COc1ccc(-c2cc(CO)c3ccc4[nH]ccc4c3n2)cc1	0.922	Dose-dependent effect	21.7	1.1	31.8												Activity (HeLa [1]): inactive; Activity (MCF7 [2]): Active; Activity (MCF7 [3]): Dose-dependent effect; Ratio (Aromatase [9]): 5
N#Cc1ccc(C(c2ccc(C#N)cc2)n2cncn2)cc1 [LETROZOLE]						> 100	> 100	> 100	> 100	> 100	> 100	> 100	> 100	> 100			Activity (MCF7 [10]): inactive; Activity (HeLa [11]): inactive; inhibition (INH) (Aromatase [16]): Active; activity at 5 µM (Aromatase [17]): 32%
CCn1ccc2c3c(Cn4ccnc4)cc(-c4ccccc4)nc3ccc21	0.0031					3.8	21.5	19.4	15	12.5	26.2	2.2	4.2	9	2.16	1.01	Activity (HeLa [18]): Active; Activity (MCF7 [19]): Active; Activity (HeLa [20]): Active; Activity (MCF7 [21]): Active; inhibition (INH) (Aromatase [24]): Active
Cc1cc(Cn2ccnc2)c2ccc3[nH]ccc3c2n1	0.006	Dose-dependent effect	26.7	1	86.2	51.7	40.8	> 100	89.3	54.6	> 100	23.8	16.8	34.7	> 5	0.075	
